Shown are actives, neighbours in structure and some others; about 3.1% of the full set was active somewhere.
FGF22 binding – FGF22 (human) thermal shift binding | Q9HCT0 | activity (Tm shift, normalised), % at 9.99 µM | AID 651658 | actives 1.5% (n = 340,000) | recombinant FGF22 thermal shift, SYPRO orange fluorescence; percent of sucrose octasulfate shift, DMSO zero;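 active = mean Tm shift, scaled 0 neutral to 100 positive control, at about 1.3% or above, every replicate too, limit read from the data; inconclusive = no clear call, values can overlap the other calls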
Target sequence (Q9HCT0 whole entry, looked up): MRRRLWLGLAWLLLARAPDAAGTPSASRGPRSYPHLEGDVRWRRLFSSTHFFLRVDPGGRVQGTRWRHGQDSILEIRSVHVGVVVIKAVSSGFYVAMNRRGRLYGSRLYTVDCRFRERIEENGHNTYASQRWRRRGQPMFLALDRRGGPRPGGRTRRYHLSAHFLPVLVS
EWS-Fli block – blocks EWS/Fli oncoprotein-driven transcription; A673 NR0B1-luciferase reporter, viability-normalised; inhibition, % at 12.6 µM; actives 0.67% (n = 350,000); AID 651661;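 active = mean inhibition of at least 50% after viability correction, with every replicate also passing that limit; inconclusive = mean reaches 50% but only one of two replicates passes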;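 also: firefly luciferase signal divided by Alamar Blue viability fluorescence both relative to DMSO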
FN deposition inh – fibronectin deposition inhibition; inhibition, % at 12.6 µM; AH1F fibroblasts, Alexa488-fibronectin deposition fluorescence, overnight; actives 0.086% (n = 350,000);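 active = mean inhibition across replicates of 30% or more, regardless of how many single replicates reach that level; inconclusive = mean under 30% yet at least half of replicates reach 30%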;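 also: positive control wells lacked labelled fibronectin entirely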
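Measured by – fluorescence 485/525 nm · System – AH1F fibroblast monolayer, labelled fibronectin deposition · Amount – 10000 cells per well · Buffer or medium – serum-reduced DMEM (2% serum) · Doses – single dose, pinned · Also added – fluorescent fibronectin at 24 nM final · Schedule – 1 h cell attachment, overnight exposure to compound and label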
PGC1a acetyl inh – modulators of PGC1a acetylation; actives 0.17% (n = 350,000); AID 651687; inhibition, % at 15.6 µM; U2OS PGC1a acetylation, AlphaScreen anti-acetyl-lysine; with virally co-expressed GCN5 acetyltransferase;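 active = every replicate shows inhibition of at least 40%; inconclusive = mean inhibition at least 40% but some replicate below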;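 also: 0% = neutral control wells and 100% = positive control wells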
PAX8 inh HTS – lowers PAX8-driven luciferase in RMG-I cells. AID 652154. actives 1.2% (n = 360,000). inhibition, % at 12.6 µM. RMG-I TPO-luciferase reporter, SteadyGlo, 24 h;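 active = mean replicate inhibition at least 60% with every replicate also reaching 60%; inconclusive = only one of the two criteria is met; inactive = mean below 60% and not all replicates reaching 60%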;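 also: luciferase light reporting Pax8 driven TPO promoter activity; plate controls were median of neutral control wells for no effect and mitoxantrone controls for full effect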
HIV Env fusion – blocks HIV Env-driven cell-cell fusion. HeLa-JRFL Env/CEM21 cell fusion, luciferase. inhibition, % at 12.3 µM. actives 1.1% (n = 360,000). AID 651610;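 active = mean replicate inhibition score of at least 50 and every replicate individually at or above 50; inconclusive = only one of the two criteria met; inactive = mean below 50 and not all replicates reaching 50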;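 also: 0% = plate neutral controls and 100% = maraviroc near 300 nM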
DNA binding – small molecule DNA binding by fluorescence polarization; shares compounds with EWS-Fli block; salmon sperm DNA acridine orange fluorescence polarization; AC35, µM (series often up to 68 µM), for the others: at the highest dose activity change, negative = DNA binding; actives 2% (n = 640); AID 720586;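 active = fitted curve reaches a 35% signal fall AC35 below twice the sample's top valid tested dose, actives reach about 48 µM in these data; inactive = the rest, including activity in the rising direction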;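 also: lower polarization ratio signals compound binding to DNA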
An asterisk follows results filed as active; u = inconclusive; x = not tested or not shown; ! = a repeat was not active; [ ] = remark or other dose.

SMILES | FGF22 binding | EWS-Fli block | FN deposition inh | PGC1a acetyl inh | PAX8 inh HTS | HIV Env fusion | DNA binding
N#C[C@@H]1[C@H](c2ccc(C#Cc3ccccc3F)cc2)[C@@H](CO)N1C(=O)c1cccnc1 | 0 | 74* | 7 | -4 | 47 | x | 7%
COC(=O)c1cccc(NC(=O)NC(=O)c2ccccc2Cl)c1 | 0 | 86* | -7 | x | 30 | 43 | -13%
CCCNC(=O)C[C@@H]1CC[C@H]2[C@@H](COc3ccc(NC(=O)c4ccc(C(F)(F)F)cc4)cc3C(=O)N2C)O1 | 0 | 0 | -5 | 1 | 1 | x | x
O=C(C[C@@H]1C[C@H]2c3cc(NS(=O)(=O)c4ccc(F)cc4)ccc3O[C@H]2[C@H](CO)O1)NCc1ccc(-c2ccccc2)cc1 | x | 56* | 6 | -27 | 88* | -171[16.7 µM] | 0%
CN(C)CCCNC(=O)C[C@@H]1CC[C@@H](NS(=O)(=O)c2ccccc2)[C@H](CO)O1 | 0 | -2 | -1 | -2 | -12 | 26[16.7 µM] | x
O=C(N/N=C/c1cnc(N2CCCCC2)s1)c1ccc(C(F)(F)F)cc1 | 0 | 54* | 0 | -3 | 74* | 29 | 0%
COc1ccc2c3c(n(C)c2c1)[C@@H](CO)N(C(=O)Nc1ccc(F)cc1)CC31CCN(S(=O)(=O)c2cccs2)CC1 | 0 | 9 | x | -15 | x | x | x
CN1CCN(C(=O)C[C@H]2CC[C@H]3[C@@H](COC[C@H](O)CN3C(=O)C3CC3)O2)CC1 | 0 | -6 | -3 | 1 | -6 | x | x
CCc1ccc2oc(C(=O)N3CCN(c4ccccc4OC)CC3)cc(=O)c2c1 | 0 | 56* | -2 | x | 20 | -17 | -4%
COc1ccccc1-c1ccc(OCCCN2CCC(C(O)(c3ccccc3)c3ccccc3)CC2)cc1 | 0 | 71* | 5 | x | 96* | 97* | -15%
COc1ccc(-c2cn(-c3ccc(OC)cc3)c3[n+]2-c2ccccc2CC3)cc1 | 0 | 74* | x | x | 92* | 29 | -5%
C[C@@H]1CN([C@H](C)CO)C(=O)c2cc(NC(=O)CCCCCC(=O)Nc3ccccc3N)ccc2O[C@@H]1CN(C)Cc1ccc(Cl)c(Cl)c1 | 0 | 69* | x | -13 | x | x | -1%
CCc1cnc(N2[C@H](C#N)[C@H](c3ccc(C#Cc4ccccc4F)cc3)[C@H]2CO)s1 | 0 | 53* | -19 | -38 | 49 | 65*[16.7 µM] | -6%
CN(C)c1ccc(N=Nc2ccccc2Br)cc1 | 0 | 53* | 5 | x | -19 | -153 | -5%
COc1cc(/C=N/NC(=O)c2csc3c2CCCC3)cc(OC)c1O | 1 | 85* | x | x | -6 | 7 | -7%
CC(C)(C)NC(=O)C(c1ccncc1)N(C(=O)C1CSC(=O)C1)c1ccccc1 (stereo unspecified) | 0 | 1 | -12 | x | 12 | 4 | x
CCC(=O)Nc1ccc2c(c1)OC[C@@H](C)N(C(=O)NC(C)C)C[C@H](C)[C@H](OC)CN(C)C2=O | 0 | -4 | 21 | 5 | 4 | 8[16.7 µM] | x
C[C@@H]1CN([C@H](C)CO)C(=O)CCCn2nncc2CO[C@H]1CN(C)Cc1ccc(Oc2ccccc2)cc1 | 0 | 70*! | 21 | -2 | 116*! | 17 | -12%
O=C(NCC(F)(F)F)[C@H]1[C@H](CO)[C@H]2Cn3c(cccc3=O)[C@@H]1N2C(=O)C1CCCC1 | 0 | -13 | x | 0 | -3 | x | x
Cc1cccc(/C=C/c2onc(C)c2S(=O)(=O)N2CCC(C(=O)NC(C)(C)C)CC2)c1 | 0 | 4 | -18 | -12 | 6 | -34 | x
O=C(COC(=O)c1cccc(S(=O)(=O)N2CCc3ccccc3C2)c1)NCc1ccco1 | x | x | x | -29 | x | x | x
N#C/C(=C/C=C/c1ccccc1)C(=O)Nc1ccccc1 | 0 | 1 | x | 9 | x | x | x
COc1ccc(C2C(C(N)=O)=C(C)Nc3nc(-c4ccccc4)nn32)cc1OC (stereo unspecified) | 0 | 7 | 7 | x | -17 | -9 | x
NS(=O)(=O)c1ccc(CCNC(=O)CN2CCN(c3ccccc3F)CC2)cc1 | 0 | 5 | -5 | x | -3 | 40 | x
C[C@H](CO)N1C[C@H](C)[C@@H](CN(C)Cc2ccc(C(F)(F)F)cc2)Oc2ccc(NC(=O)Nc3ccc(C(F)(F)F)cc3)cc2C1=O | 1 | -6 | x | -12 | 6 | 2[16.7 µM] | x
SMILES | FGF22 binding | EWS-Fli block | FN deposition inh | PGC1a acetyl inh | PAX8 inh HTS | HIV Env fusion | DNA binding
Cc1ccccc1NC(=S)c1nc2ccccc2[nH]1 | -1 | -20 | -2 | 2 | -12 | -82 | x
Cc1ccc(SCc2c(C(=O)N/N=C/c3ccc(C)o3)nnn2-c2nonc2N)cc1 | 0 | 0 | -6 | -8 | 8 | -17 | x
COc1ccc(C/C(N)=N/OC(C)=O)cc1OC | 0 | 83* | x | x | 10 | -14 | -5%
C[C@H]1CN([C@@H](C)CO)C(=O)Cc2cc(N(C)C)ccc2O[C@H]1CN(C)Cc1ccccc1 | 0 | -14 | x | 9 | -34 | 8[16.7 µM] | x
COc1ccc(Cl)cc1S(=O)(=O)N1CCCc2ccccc21 | 0 | x | -4 | -2 | -1 | 8 | x
C[C@@H]1CN([C@@H](C)CO)C(=O)c2cc(NC(=O)c3ccncc3)ccc2O[C@@H](C)CCCCO[C@@H]1CN(C)Cc1ccc(C(F)(F)F)cc1 | -1 | 18 | 4 | x | 23 | -3[16.7 µM] | x
Cc1noc(C)c1S(=O)(=O)Nc1ccc2c(c1)C(=O)N([C@@H](C)CO)C[C@@H](C)[C@@H](CN(C)Cc1ccc(C(=O)O)cc1)OCCCC[C@H](C)O2 | 1 | -8 | 1 | -12 | -3 | -47[16.7 µM] | x
COc1cccc(NC(=O)N[C@H]2CC[C@@H](CC(=O)N3CCCCC3)O[C@H]2CO)c1 | 0 | 7 | x | 3 | 4 | -16[16.7 µM] | x
COc1ccc([Si](C)(C)[C@H]2[C@H](CCO)O[C@@]3(C(=O)N(c4ccccc4)c4ccccc43)[C@@H]2C)cc1 | 0 | 58* | x | -17 | 103* | 19[16.7 µM] | 2%
N#C[C@H]1[C@H](c2ccc(C#Cc3ccccc3F)cc2)[C@@H](CO)N1C(=O)C1CCOCC1 | 0 | 67* | -5 | -7 | 75* | 18[16.7 µM] | -9%
COC(=O)C[C@H]1CC[C@H]2[C@@H](COc3ccc(NC(=O)Nc4cccc(Cl)c4)cc3C(=O)N2C)O1 | 0 | 60* | -5 | 7 | 23 | 3[16.7 µM] | 5%
COCC(=O)Nc1ccc2c(c1)C(=O)N(C)[C@H]1CC[C@H](CC(=O)Nc3ccccc3)O[C@@H]1CO2 | 0 | -8 | 4 | 6 | 38 | -25[16.7 µM] | x
Cc1ccc(S(=O)(=O)N(C)C[C@H]2Oc3cc(C#CC4CCCC4)ccc3S(=O)(=O)N([C@H](C)CO)C[C@H]2C)cc1 | 0 | 14 | -9 | -6 | 18 | 7 | x
CCCCNC(=O)C(c1ccc(OCC(=O)OC)c(C(=O)OC)c1)N(CCOC)C(=O)CCCCCN1C(=O)NC(c2ccc(-c3ccccc3)cc2)C(C(=O)OCc2ccccc2)=C1C (stereo unspecified) | 0 | 59* | 21 | x | 37 | -27 | -4%
CCc1ccc(/C=C2\SC(=S)N(CCCC(=O)NCCCN3CCOCC3)C2=O)cc1 | 0 | 85* | -3 | 15 | 62* | 52 | 0%
COc1ccc(C(=O)c2sc(Nc3ccccc3)c(C(=O)Nc3ccc(OC)c(OC)c3)c2N)cc1 | x | x | -2 | -10 | -28 | 6 | x
